Measurements as given in publication PMC7528620 (Clinical cancer research : an official journal of the …, 2019).
Marks after values point to notes of the source that are not given here.

Key:
[1] = Plasma pharmacokinetics, study INCB 54329-101; assay type: in vivo, human
Outline: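 Plasma PK used noncompartmental analysis in patients given ≥1 dose with ≥1 PK sample. Oral dosing was 15–30 mg QD or 15–25 mg BID, continuous or intermittent; the first 3 patients also received a single 5-mg PK dose at day 0. Steady-state oral clearance (CLss/F) and terminal half-life are reported as mean with SD.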

[2] = system: patients with advanced malignancies; assay: Safety and tolerability, phase 1/2 study INCB 54329-101; assay type: in vivo; settings: for TRAEs (any): all treatment groups; for TRAE thrombocytopenia: incl. platelet counts decreased
[3] = system: advanced malignancies; assay: Objective response assessment, study INCB 54329-101; assay type: in vivo, human
Outline: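 Open-label phase 1/2 monotherapy study in adults (≥18 y) with relapsed/refractory advanced malignancies and ECOG ≤1. Oral dosing was 15–30 mg QD or 15–25 mg BID, continuous or intermittent (5/2, 4/3, 7/7 days on/off), in 21-day cycles. Part 2 used intrapatient titration from 20 mg BID. Response was assessed with malignancy-specific criteria in patients with ≥1 dose, measurable/evaluable baseline disease and ≥1 post-baseline assessment.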

[4] = target: CYP3A4 (Homo sapiens, UniProt P08684); assay: In vitro metabolism studies; assay type: in vitro ADME
Chain of CYP3A4 (P08684 whole entry): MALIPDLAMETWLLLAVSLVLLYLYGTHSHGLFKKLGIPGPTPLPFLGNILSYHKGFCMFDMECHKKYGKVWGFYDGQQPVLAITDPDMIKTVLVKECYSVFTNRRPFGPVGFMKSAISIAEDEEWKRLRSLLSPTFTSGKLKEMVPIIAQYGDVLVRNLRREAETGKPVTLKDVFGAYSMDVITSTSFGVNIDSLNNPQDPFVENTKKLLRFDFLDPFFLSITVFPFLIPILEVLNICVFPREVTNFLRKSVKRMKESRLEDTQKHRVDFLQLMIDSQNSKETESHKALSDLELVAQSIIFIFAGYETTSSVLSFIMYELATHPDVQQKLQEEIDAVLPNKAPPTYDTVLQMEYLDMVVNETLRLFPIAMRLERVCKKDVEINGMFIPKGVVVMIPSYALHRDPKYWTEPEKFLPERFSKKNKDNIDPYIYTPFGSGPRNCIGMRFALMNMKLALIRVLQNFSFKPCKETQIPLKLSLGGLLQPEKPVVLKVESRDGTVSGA

[5] = target: CYP2C19 (Homo sapiens, UniProt P33261); assay: In vitro metabolism studies; assay type: in vitro ADME
Chain of CYP2C19 (P33261 whole entry): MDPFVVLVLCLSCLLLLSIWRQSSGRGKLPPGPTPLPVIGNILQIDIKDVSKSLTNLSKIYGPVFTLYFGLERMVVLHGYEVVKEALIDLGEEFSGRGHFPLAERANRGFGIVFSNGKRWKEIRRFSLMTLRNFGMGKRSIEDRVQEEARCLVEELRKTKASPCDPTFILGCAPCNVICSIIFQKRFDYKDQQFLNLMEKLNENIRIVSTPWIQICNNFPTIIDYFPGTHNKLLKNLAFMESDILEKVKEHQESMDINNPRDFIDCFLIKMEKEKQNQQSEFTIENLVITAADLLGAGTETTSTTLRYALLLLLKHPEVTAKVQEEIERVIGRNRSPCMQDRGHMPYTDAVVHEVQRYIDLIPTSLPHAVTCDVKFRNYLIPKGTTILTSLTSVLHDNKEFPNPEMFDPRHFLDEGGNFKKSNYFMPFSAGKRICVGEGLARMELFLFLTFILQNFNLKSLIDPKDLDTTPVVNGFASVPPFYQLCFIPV

[6] = Plasma pharmacokinetics, study INCB 57643-101; assay type: in vivo, human; settings: for half-life: human, plasma
Outline: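 Plasma PK used noncompartmental analysis in patients given ≥1 dose with ≥1 PK sample, dosed orally at 8, 12 or 16 mg QD continuously. Steady-state oral clearance (CLss/F) and terminal half-life are reported as mean with SD.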

[7] = Effect of a high-fat meal on PK of INCB057643; assay type: in vivo, human
Outline: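 Steady-state plasma PK was compared within 12 patients, each dosed orally once daily in the fasted state and with a high-fat meal. Parameters (Tmax, Cmax, AUCtau) came from noncompartmental analysis. The fed/fasted ratio of geometric means is reported with its 90% CI.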

[8] = system: patients with advanced malignancies; assay: Safety and tolerability, phase 1/2 study INCB 57643-101; assay type: in vivo; settings: for TRAEs (any): all treatment groups; for TRAE thrombocytopenia: incl. platelet counts decreased
[9] = system: advanced malignancies; assay: Objective response assessment, study INCB 57643-101; assay type: in vivo, human; settings: for reduction in spleen size by manual palpation: one MF patient
Outline: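 Open-label phase 1/2 study in adults (≥18 y) with relapsed/refractory advanced malignancies. Oral dosing was 8–16 mg QD, continuous, as monotherapy (escalation; expansion at 12 mg QD) or from 8 mg QD combined with standard-of-care agents, in 21- or 28-day cycles. Response was assessed with malignancy-specific criteria in patients with ≥1 dose, measurable/evaluable baseline disease and ≥1 post-baseline assessment.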

[10] = system: coagulation factor VII (Factor VII); assay: Olink multiplex proximity extension assay of patient plasma; assay type: in vivo, human; settings: cycle 1 day 8
Outline: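 Plasma from 80 patients dosed orally at 8, 12 or 16 mg QD was collected at baseline (cycle 1 day 1) and on treatment (cycle 1 day 8, cycle 2 day 1, cycle 4 day 1). About 1,012 proteins were profiled by multiplex proximity extension assay. Factor VII is expressed as fold-change versus baseline.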

[11] = system: patients with advanced solid tumors; settings: 36 patients with advanced solid tumors; cited from earlier work
[12] = Part 2 TGA, 12 mg QD, 86 patients
[13] = Part 3, 8 mg QD in combination with SOC agents, 13 patients

Cc1noc(C)c1-c1ccc2[nH]c(=O)n3c2c1OC[C@@H]3c1ccccn1 [INCB054329]
half-life ([1]; as summarised in discussion): < 5 h | oral clearance CLss/F, mean [SD] ([1]; overall, oral dosing, patients): 95.5 [135] L/h | terminal elimination half-life t1/2, mean [SD] ([1]; overall, oral dosing, patients): 2.24 [2.03] hours | patients with ≥1 any grade TRAE ([2]; 69 enrolled patients): 78% | MTD per protocol ([2]; Part 1 TGA): not reached | DLTs ([2]; Part 1 TGA, both grade 4 thrombocytopenia at 30 mg QD and 22.5 mg BID): 2 DLTs | DLTs ([2]; Part 1 TGB, 20 mg BID): No DLTs | TRAEs leading to dose interruptions ([2]; Part 1 TGB, due to grade 3 hyperglycemia): 2 patients | tolerability of the 20 mg BID starting dose ([2]; Part 2 dose titration): not tolerated | patients requiring dose interruption due to TRAEs ([2]; Part 2 dose titration, 20 mg BID start, 11 patients): 45% | incidence of TRAE anemia ([2]; any grade): 10% | incidence of TRAE decreased appetite ([2]; any grade): 26% | incidence of TRAE fatigue ([2]; any grade): 29% | incidence of TRAE nausea ([2]; any grade): 35% | incidence of TRAE thrombocytopenia ([2]; any grade): 33% | incidence of TRAE vomiting ([2]; any grade): 10% | TRAEs (any) ([2]; any grade, n = 69): 54 (78) n (%) | TRAE anemia ([2]; any grade, n = 69): 7 (10) n (%) | TRAE decreased appetite ([2]; any grade, n = 69): 18 (26) n (%) | TRAE diarrhea ([2]; any grade, n = 69): 12 (17) n (%) | TRAE dysgeusia ([2]; any grade, n = 69): 9 (13) n (%) | TRAE fatigue ([2]; any grade, n = 69): 20 (29) n (%) | TRAE hyperglycemia ([2]; any grade, n = 69): 3 (4)^c n (%) | TRAE nausea ([2]; any grade, n = 69): 24 (35) n (%) | TRAE vomiting ([2]; any grade, n = 69): 7 (10) n (%) | TRAE thrombocytopenia ([2]; any grade, n = 69): 23 (33) n (%) | incidence of TRAE AST increased ([2]; grade ≥3): 4% | incidence of TRAE anemia ([2]; grade ≥3): 6% | incidence of TRAE hyperglycemia ([2]; grade ≥3): 3% | incidence of TRAE neutropenia ([2]; grade ≥3): 6% | TRAEs (any) ([2]; grade ≥3, n = 69): 16 (23) n (%) | TRAE anemia ([2]; grade ≥3, n = 69): 4 (6) n (%) | TRAE decreased appetite ([2]; grade ≥3, n = 69): 0 (0) n (%) | TRAE diarrhea ([2]; grade ≥3, n = 69): 0 (0) n (%) | TRAE dysgeusia ([2]; grade ≥3, n = 69): 0 (0) n (%) | TRAE fatigue ([2]; grade ≥3, n = 69): 0 (0) n (%) | TRAE hyperglycemia ([2]; grade ≥3, n = 69): 2 (3) n (%) | TRAE nausea ([2]; grade ≥3, n = 69): 1 (1) n (%) | TRAE vomiting ([2]; grade ≥3, n = 69): 1 (1) n (%) | TRAE thrombocytopenia ([2]; grade ≥3, n = 69): 9 (13) n (%) | deaths deemed treatment-related ([2]; in vivo): none | discontinuation, primary reason adverse event ([2]; n = 69): 2 (3) n (%) | discontinuation, primary reason death ([2]; n = 69): 1 (1) n (%) | TRAEs leading to dose interruptions ([2]; overall): 29% | TRAEs leading to dose reductions ([2]; overall): 7% | dose interruptions due to thrombocytopenia ([2]; overall): 17% | patients who discontinued treatment due to TRAEs ([2]; overall): 4% | serious TRAE anemia ([2]; overall): 2 patients | serious TRAE thrombocytopenia ([2]; overall): 4 patients | patients experiencing serious TRAEs ([2]; overall, n = 69): 7 patients | confirmed clinical response ([3]; 69 patients): none and no confirmed clinical responses | patients with stable disease as best response ([3]; all with solid tumors): Twenty-one | patients who maintained SD for ≥6 months ([3]; in vivo): 4 patients | discontinuation, primary reason disease progression ([3]; n = 69): 53 (77) n (%) | metabolism by CYP3A4 [4]: metabolized | metabolism by CYP2C19 [5]: metabolized

CN1C(=O)C(C)(C)Oc2c(-c3cn(C)c(=O)c4[nH]ccc34)cc(S(C)(=O)=O)cc21 [INCB057643]
half-life ([6]; oral): ~10 h | half-life ([6]; po): 11.1 h | oral clearance CLss/F, mean [SD] ([6]; overall, oral dosing, patients): 11.1 [4.97] L/h | fed vs. fasted geometric mean ratio of Cmax ([7]; 90% CI 0.78–1.01): 0.89 | fed vs. fasted geometric mean ratio of AUCtau ([7]; 90% CI 0.99–1.29): 1.13 | increase of geometric mean AUCtau by high-fat meal ([7]; fed vs fasted): 13% | lowering of geometric mean Cmax by high-fat meal ([7]; fed vs fasted): 11% | patients requiring dose interruptions and/or reductions due to AEs ([8]; 16 mg QD cohort, cycles 1 and 2): 50% | patients with ≥1 any grade TRAE ([8]; 134 enrolled patients): 86% | tolerability of the 16 mg QD dose ([8]; Part 1 TGA): not tolerated | DLTs ([8]; Part 1 TGA, grade 3 increased INR, 16 mg QD cohort of 8 patients): 1 DLT | TRAEs leading to dose interruptions ([8]; Part 2 TGA, 12 mg QD): 35% | TRAEs leading to dose reductions ([8]; Part 2 TGA, 12 mg QD): 11% | patients with a grade 3/4 TRAE [8, 12]: 36% | patients with a serious TRAE [8, 12]: 13% | patients with a grade 3/4 TRAE ([8]; Part 2 TGB, 12 mg QD, 5 patients): 40% | patients requiring dose interruption ([8]; Part 2 TGB, 12 mg QD, febrile neutropenia and thrombocytopenia): 20% | TRAEs leading to dose interruptions [8, 13]: 6 patients | TRAEs leading to dose reductions [8, 13]: 4 patients | incidence of TRAE anemia ([8]; any grade): 14% | incidence of TRAE decreased appetite ([8]; any grade): 22% | incidence of TRAE diarrhea ([8]; any grade): 16% | incidence of TRAE dysgeusia ([8]; any grade): 16% | incidence of TRAE fatigue ([8]; any grade): 30% | incidence of TRAE hyperglycemia ([8]; any grade): 13% | incidence of TRAE nausea ([8]; any grade): 30% | incidence of TRAE thrombocytopenia ([8]; any grade): 32% | incidence of TRAE vomiting ([8]; any grade): 16% | patients with treatment-related INR increased events ([8]; any grade): Seven | TRAEs (any) ([8]; any grade, n = 134): 115 (86) n (%) | TRAE anemia ([8]; any grade, n = 134): 19 (14) n (%) | TRAE decreased appetite ([8]; any grade, n = 134): 30 (22) n (%) | TRAE diarrhea ([8]; any grade, n = 134): 21 (16) n (%) | TRAE dysgeusia ([8]; any grade, n = 134): 22 (16) n (%) | TRAE fatigue ([8]; any grade, n = 134): 40 (30) n (%) | TRAE hyperglycemia ([8]; any grade, n = 134): 18 (13) n (%) | TRAE nausea ([8]; any grade, n = 134): 40 (30) n (%) | TRAE vomiting ([8]; any grade, n = 134): 21 (16) n (%) | TRAE thrombocytopenia ([8]; any grade, n = 134): 43 (32) n (%) | MTD per protocol definition ([8]; at 16 mg QD): not reached | incidence of TRAE INR increased ([8]; grade ≥3): 2% | incidence of TRAE anemia ([8]; grade ≥3): 10% | incidence of TRAE dehydration ([8]; grade ≥3): 2% | incidence of TRAE diarrhea ([8]; grade ≥3): 2% | incidence of TRAE hyperglycemia ([8]; grade ≥3): 3% | incidence of TRAE hyponatremia ([8]; grade ≥3): 2% | incidence of TRAE nausea ([8]; grade ≥3): 2% | incidence of TRAE syncope ([8]; grade ≥3): 2% | incidence of TRAE vomiting ([8]; grade ≥3): 2% | TRAEs (any) ([8]; grade ≥3, n = 134): 48 (36) n (%) | TRAE anemia ([8]; grade ≥3, n = 134): 14 (10) n (%) | TRAE decreased appetite ([8]; grade ≥3, n = 134): 0 (0) n (%) | TRAE diarrhea ([8]; grade ≥3, n = 134): 2 (2) n (%) | TRAE dysgeusia ([8]; grade ≥3, n = 134): 0 (0) n (%) | TRAE fatigue ([8]; grade ≥3, n = 134): 1 (1) n (%) | TRAE hyperglycemia ([8]; grade ≥3, n = 134): 4 (3) n (%) | TRAE nausea ([8]; grade ≥3, n = 134): 2 (2) n (%) | TRAE vomiting ([8]; grade ≥3, n = 134): 2 (2) n (%) | TRAE thrombocytopenia ([8]; grade ≥3, n = 134): 24 (18) n (%) | deaths deemed related to treatment ([8]; human, in vivo): 2 deaths | deaths during the study ([8]; human, in vivo): 17 deaths | discontinuation, primary reason adverse event ([8]; n = 134): 20 (15) n (%) | discontinuation, primary reason death ([8]; n = 134): 9 (7) n (%) | patients requiring dose reductions ([8]; overall): 11% | patients who discontinued treatment due to TRAEs ([8]; overall): 11% | patients with objective responses ([9]; 134 patients): 6 patients | patients who maintained SD for ≥6 months ([9]; all with solid tumors): 6 patients | duration of complete response ([9]; follicular lymphoma patient, 8 mg QD, ongoing at data cutoff): > 2 years | patients with SD as best response ([9]; in vivo): Twenty-seven | patients with progressive disease as best response ([9]; in vivo): Forty-one | discontinuation, primary reason disease progression ([9]; n = 134): 76 (57) n (%) | reduction in spleen size by manual palpation ([9]; 8 mg QD + ruxolitinib): 77% | reduction in spleen size by manual palpation ([9]; 12 mg QD monotherapy): 92.5% | Factor VII mean [SEM] fold decrease vs. baseline ([10]; 8 mg): −0.32 [0.10] | Factor VII mean [SEM] fold decrease vs. baseline ([10]; 12 mg): −0.53 [0.14] | Factor VII mean [SEM] fold decrease vs. baseline ([10]; 16 mg): −0.53 [0.33]

Cc1noc(C)c1-c1cnc2c(-c3ccc(C(=O)O)cc3)cn([C@@H](C)c3ccccn3)c2c1 [PLX51107]
INR increase, patients [11]: 17%
